Drawing on ChEMBL document CHEMBL3271979, “Inhibition of solid tumors by nitrosoureas. 1. Lewis lung carcinoma” (1977), this text covers ILS, Activity and inhibition for six compounds.

A short description of test [1]: Antitumor activity against mouse advanced Lewis lung carcinoma allografted in BDF1 mouse assessed as increase in host life span at 30 mg/kg, ip administered as single dose on 7th day post-tumor implantation. To be noted: route intraperitoneal. In kind it is functional. Put shortly: (§1)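 BDF1 mice (C57Blk/6 × DBA/2) implanted sc by trocar with about 40 mg Lewis lung tumor fragments from bacteriologically sterile donors. Advanced-disease groups held tumors of about 400 mg by day 6-7, sized by caliper (w = ab²/2). Single ip injection on day 7, in water or saline vehicle, at or below the LD10 in normal mice. Tumors measured at least twice weekly.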

Test [2] has as its system Mus musculus. Briefly: Antitumor activity against mouse advanced Lewis lung carcinoma allografted in ip dosed BDF1 mouse assessed as disease cure administered as single dose on day 6 or 7 post-tumor implantation. In kind it is functional, organism-based. Put shortly:
(§2)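 BDF1 mice (C57Blk/6 × DBA/2) implanted sc by trocar with Lewis lung tumor fragments of about 40 mg, taken only from bacteriologically sterile donor tumors. Mice bearing tumors of about 400 mg (day 6-7) were selected. Each received a single ip dose on day 7, at or below the LD10 in normal mice. Groups were of 10 mice. Tumor weight was taken from calipers as w = ab²/2, measured at least twice weekly. Matched non-tumor mice served as toxicity controls.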

Test [3] in a line: Antitumor activity against mouse advanced Lewis lung carcinoma allografted in BDF1 mouse assessed as increase in host life span at 29 mg/kg, ip administered as single dose on 7th day post-tumor implantation. In kind it is functional. To be noted: route intraperitoneal. Put shortly: as §1
Test [4] relates to Mus musculus. Briefly: Antitumor activity against mouse advanced Lewis lung carcinoma allografted in BDF1 mouse assessed as complete regression of established tumor at 41 mg/kg, ip administered as single dose on 7th day post-tumor implantation. Format: functional, organism-based. Set-up: dose 41 mg/kg. The method, boiled down: as §2
Test [5] can be described thus: Antitumor activity against mouse advanced Lewis lung carcinoma allografted in BDF1 mouse assessed as increase in host life span at 41 mg/kg, ip administered as single dose on 7th day post-tumor implantation. Format: functional. Conditions: route intraperitoneal. The method, boiled down:
as §1

The subject of test [6] is Mus musculus. Description: Antitumor activity against mouse advanced Lewis lung carcinoma allografted in BDF1 mouse assessed as complete regression of established tumor at 27 mg/kg, ip administered as single dose on 7th day post-tumor implantation. Format: functional, organism-based. Set-up: dose 27 mg/kg. The method, boiled down: as §2
Test [7] deals with Mus musculus. Description: Antitumor activity against mouse advanced Lewis lung carcinoma allografted in BDF1 mouse assessed as disease cure at 41 mg/kg, ip administered as single dose on 7th day post-tumor implantation measured for 80 days post-drug treatment. In kind it is functional, organism-based. Set-up: dose 41 mg/kg. Put shortly:
as §2

Test [8] is described as follows: Antitumor activity against mouse advanced Lewis lung carcinoma allografted in BDF1 mouse assessed as increase in host life span at 27 mg/kg, ip administered as single dose on 7th day post-tumor implantation. Format: functional. To be noted: route intraperitoneal. Put shortly: as §1
Test [9] can be described thus: Antitumor activity against mouse advanced Lewis lung carcinoma allografted in ip dosed BDF1 mouse assessed as increase in host lifespan administered as single dose on day 6 or 7 post-tumor implantation. Format: functional. The method, boiled down: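 Advanced Lewis lung model: about 40 mg fragments implanted sc by trocar into BDF1 mice, and mice with tumors of about 400 mg (day 6-7) selected. Tumor weight from calipers, w = ab²/2. Agent given as one ip dose in distilled water or physiological saline. Nontumor-bearing mice received matching doses as toxicity controls.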

The test system of test [10] is Mus musculus. Briefly: Antitumor activity against mouse advanced Lewis lung carcinoma allografted in ip dosed BDF1 mouse assessed as complete regression of established tumor administered as single dose on day 6 or 7 post-tumor implantation. In kind it is functional, organism-based. The method, boiled down:
as §2

In test [11] the test system is Mus musculus. Description: Antitumor activity against mouse advanced Lewis lung carcinoma allografted in BDF1 mouse assessed as disease cure at 27 mg/kg, ip administered as single dose on 7th day post-tumor implantation measured for 80 days post-drug treatment. Set-up: dose 27 mg/kg. In kind it is functional, organism-based. The method, boiled down: as §2
Test [12] can be described thus: Antitumor activity against mouse advanced Lewis lung carcinoma allografted in BDF1 mouse assessed as increase in host life span at 90 mg/kg, ip administered as single dose on 7th day post-tumor implantation. Format: functional. To be noted: route intraperitoneal. The method, boiled down: as §1
For test [13], the system named is Mus musculus. Briefly: Antitumor activity against mouse advanced Lewis lung carcinoma allografted in BDF1 mouse assessed as disease cure at 90 mg/kg, ip administered as single dose on 7th day post-tumor implantation measured for 80 days post-drug treatment. Format: functional, organism-based. Set-up: dose 90 mg/kg. The method, boiled down:
as §2

The subject of test [14] is Mus musculus. Briefly: Antitumor activity against mouse advanced Lewis lung carcinoma allografted in BDF1 mouse assessed as disease cure at 67 mg/kg, ip administered as single dose on 7th day post-tumor implantation measured for 80 days post-drug treatment. In kind it is functional, organism-based. Set-up: dose 67 mg/kg. The method, boiled down: as §2
Test [15] can be described thus: Antitumor activity against mouse advanced Lewis lung carcinoma allografted in BDF1 mouse assessed as increase in host life span at 67 mg/kg, ip administered as single dose on 7th day post-tumor implantation. Format: functional. Conditions: route intraperitoneal. Put shortly: as §1
Test [16] relates to Mus musculus. Briefly: Antitumor activity against mouse advanced Lewis lung carcinoma allografted in BDF1 mouse assessed as disease cure at 52 mg/kg, ip administered as single dose on 7th day post-tumor implantation measured for 80 days post-drug treatment. Format: functional, organism-based. Set-up: dose 52 mg/kg. The method, boiled down: as §2
The nature of test [17]: Antitumor activity against mouse advanced Lewis lung carcinoma allografted in BDF1 mouse assessed as increase in host life span at 52 mg/kg, ip administered as single dose on 7th day post-tumor implantation. Conditions: route intraperitoneal. In kind it is functional. Put shortly:
as §1

For test [18], the system named is Mus musculus. Description: Antitumor activity against mouse advanced Lewis lung carcinoma allografted in BDF1 mouse assessed as disease cure at 93 mg/kg, ip administered as single dose on 7th day post-tumor implantation measured for 80 days post-drug treatment. Set-up: dose 93 mg/kg. In kind it is functional, organism-based. The method, boiled down: as §1
A short description of test [19]: Antitumor activity against mouse advanced Lewis lung carcinoma allografted in BDF1 mouse assessed as increase in host life span at 93 mg/kg, ip administered as single dose on 7th day post-tumor implantation. Format: functional. Conditions: route intraperitoneal. The method, boiled down:
as §1

Test [20] in a line: Antitumor activity against mouse advanced Lewis lung carcinoma allografted in BDF1 mouse assessed as increase in host life span at 62 mg/kg, ip administered as single dose on 7th day post-tumor implantation. Conditions: route intraperitoneal. Format: functional. The method, boiled down:
as §1

The test system of test [21] is Mus musculus. Briefly: Antitumor activity against mouse advanced Lewis lung carcinoma allografted in BDF1 mouse assessed as disease cure at 62 mg/kg, ip administered as single dose on 7th day post-tumor implantation measured for 80 days post-drug treatment. In kind it is functional, organism-based. Set-up: dose 62 mg/kg. Put shortly: as §1
Test [22] deals with Mus musculus. Description: Antitumor activity against mouse advanced Lewis lung carcinoma allografted in BDF1 mouse assessed as complete regression of established tumor at 93 mg/kg, ip administered as single dose on 7th day post-tumor implantation. In kind it is functional, organism-based. Set-up: dose 93 mg/kg. Put shortly:
as §1

Test [23] relates to Mus musculus. Description: Antitumor activity against mouse advanced Lewis lung carcinoma allografted in BDF1 mouse assessed as complete regression of established tumor at 62 mg/kg, ip administered as single dose on 7th day post-tumor implantation. In kind it is functional, organism-based. Set-up: dose 62 mg/kg. The method, boiled down: as §1

Activity calls are given as the source filed them. No cut-off for these calls is given here.

For the compound `CCOC(=O)[C@H]1CC[C@H](NC(=O)N(CCCl)N=O)CC1`, in [1], the ILS (in general, the gain in survival time of treated over control animals, in per cent) at 30 mg/kg came out at 68%. Besides, in test [2], the outcome was Active. Further, the ILS at 29 mg/kg in test [3] was 75%.

Regarding `O=NN(CCF)C(=O)NC1CSCSC1`, the inhibition entry in test [4], in [6] and in [10] was “inactive” each time. The ILS at 41 mg/kg in test [5] was 21%. Also, the result in test [7], in test [2] and in test [11] was inactive. For the same compound, in [8], the ILS at 27 mg/kg is 40%. For the same compound, the ILS in test [9] is over 25%.

For `O=NN(CCCl)C(=O)N[C@H]1CCCC[C@H]1Cl` (relative stereo), the ILS at 90 mg/kg in test [12] came to 62%. Further, the outcome in test [2] and in test [13] was inactive. In test [9], the ILS is given as over 25%.

With `CC[C@H]1CC[C@H](NC(=O)N(CCCl)N=O)CC1`, the result in test [14] and in [2] was inactive. Further, the ILS at 67 mg/kg in [15] was determined as 17%. Further, the inhibition entry in [10] is “Active”.

Consider `CC1(C)CCC(NC(=O)N(CCF)N=O)CC1`, for which the result in [16] and in test [2] was inactive. The ILS at 52 mg/kg in test [17] was determined as 100%. Further, the inhibition result in test [10] was “Active”.

Take `Cc1ccc(S(=O)(=O)NC(=O)N(CCCl)N=O)cc1`: the result in test [18], in [2] and in [21] was inactive. Moreover, the ILS at 93 mg/kg in [19] came to 28%. In test [20], the ILS at 62 mg/kg worked out at 28%. Further, the ILS in [9] is over 25%. Besides, the inhibition entry in test [10], in test [22] and in [23] was “inactive” in each case.
